Measurements as given in article PMC4097008 (Molecular immunology, 2014).
Where two headings read alike, the source gives them in different places.

Assays:
Bla g 4 [1] = target: T1, Bla g 4 (Blattella germanica, UniProt P54962); test: isothermal titration calorimetry; assay type: binding
Method in brief: (§1)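 Bla g 4 binding enthalpy was recorded by ITC at 25°C in 20 mM phosphate buffer, pH 8.0, with 100 μM protein and test amine titrant at 1 mM initial concentration. Supporting 1H-15N HSQC titrations used 0.2 mM 15N-labelled Bla g 4 (M9, 15N ammonium chloride) in 20 mM acetate, pH 4.5, 10% D2O, at 308 K and 800 MHz. Protein:ligand molar ratios were 1:0, 1:0.5, 1:1 and 1:2.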

Bla g 4 [2] = target: T1, Bla g 4; test: isothermal titration calorimetry; assay type: binding; remark: listed apart in the source
Method in brief: as §1

T1 sequence (P54962 7-182): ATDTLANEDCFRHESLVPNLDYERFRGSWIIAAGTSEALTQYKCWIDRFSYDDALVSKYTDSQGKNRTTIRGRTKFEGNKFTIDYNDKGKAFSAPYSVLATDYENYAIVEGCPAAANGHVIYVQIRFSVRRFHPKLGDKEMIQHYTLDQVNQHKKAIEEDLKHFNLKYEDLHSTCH

SMILES	Kd (Bla g 4 [1]) [nM]	Kd (Bla g 4 [2]) [nM]
NC[C@H](O)c1ccc(O)cc1 [octopamine]	185	
NCCc1ccc(O)cc1 [tyramine]		45
